Assay results from ChEMBL document CHEMBL4190289, “Antifungal and Cytotoxic β-Resorcylic Acid Lactones from a Paecilomyces Species” (J Nat Prod, 2017).
Structures can show the parent of a compound that is named as a salt.

Key:
[1] = system: Fusarium verticillioides; experiment: Antifungal activity against Fusarium verticillioides after 8 hrs by conidial germination assay; assay type: functional, organism-based
Procedure, shortened: (§1)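 Conidia from PDA cultures (P. litchii 7-day-old, F. verticillioides 3-day-old), diluted in half-strength PDB, counted and used immediately. Samples in DMSO as 2-fold series; final 0.625 to 80 μg/mL. Incubated 8 h at 30 °C, 150 rpm. Germination scored microscopically (germ tube ≥1.5× spore diameter), >200 conidia per replicate, triplicate. Thiram positive, DMSO negative control. IC50 from logistic nonlinear regression.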

[2] = system: A549; experiment: Cytotoxicity against human A549 cells after 72 hrs by MTT assay; assay type: functional, cell-based; conditions: A549, 72 h
Procedure, shortened: (§2)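 MTT colorimetric readout. DMSO stocks serially diluted in culture medium to final 50, 10, 2, 0.4, 0.08 and 0.016 μM, quadruplicate wells per concentration. Adriamycin as positive control. Inhibition rate computed from treated, control and blank OD. IC50 by nonlinear regression of logistic dose–response curves. Means ± SD of three independent experiments.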

[3] = system: Phytophthora litchii; experiment: Antifungal activity against Peronophythora litchii after 8 hrs by conidial germination assay; assay type: functional, organism-based; procedure, shortened: as §1
[4] = system: MCF7; experiment: Cytotoxicity against human MCF7 cells after 72 hrs by MTT assay; assay type: functional, cell-based; conditions: MCF7, 72 h; procedure, shortened: as §2
[5] = system: HeLa; experiment: Cytotoxicity against human HeLa cells after 72 hrs by MTT assay; assay type: functional, cell-based; procedure, shortened: as §2

Compound | IC50 [1] [µM] | IC50 [2] [µM] | IC50 [3] [µM] | IC50 [4] [µM] | IC50 [5] [µM]
C[C@H]1C/C=C/CC(=O)CC/C=C/c2cc(O)cc(O)c2C(=O)O1 | > 100 | 3.9 | > 100 | 6.9 | 3.6
C[C@@H]1C[C@H]2O[C@@H]2/C=C\C=C\C(=O)Cc2c(Cl)c(O)cc(O)c2C(=O)O1 [RADICICOL] | 8 | 0.1 | 1.4 | 0.4 | 0.1
COc1cccc2c1C(=O)c1c(O)c3c(c(O)c1C2=O)C[C@@](O)(C(=O)CO)C[C@@H]3O[C@H]1C[C@H](N)[C@H](O)[C@H](C)O1 [DOXORUBICIN HYDROCHLORIDE] | – | 0.1 | – | – | 0.3
COc1cc(O)c2c(c1)[C@H]1O[C@@H]1CC1=C(O)C(=O)C[C@@H]1C[C@H](C)OC2=O | > 100 | > 10 | > 100 | > 10 | > 10
C[C@@H]1C/C=C/CC[C@@H](O)CC(=O)Cc2cc(O)cc(O)c2C(=O)O1 | > 100 | > 10 | > 100 | > 10 | > 10
COc1cc(O)c2c(c1)[C@H]1O[C@@H]1CC1=C(O)C(=O)C[C@H]1C[C@H](C)OC2=O | > 100 | > 10 | > 100 | > 10 | > 10
C[C@@H]1C/C=C/CC/C=C\C(=O)Cc2cc(O)cc(O)c2C(=O)O1 | > 100 | 4.1 | 9.2 | 1.7 | 3.6
CO[C@@H]1CC/C=C/C[C@@H](C)OC(=O)c2c(O)cc(O)cc2CC(=O)C1 | > 100 | > 10 | 19.3 | > 10 | > 10
C[C@@H]1C[C@H]2O[C@@H]2CC/C=C/C(=O)Cc2cc(O)cc(O)c2C(=O)O1 [MONOCILLIN III] | > 100 | 2.1 | 12 | > 10 | 3.4
C[C@@H]1C/C=C/CC/C=C/C(=O)Cc2cc(O)cc(O)c2C(=O)O1 | > 100 | 1.7 | 9.8 | 4.1 | 2.7
C[C@@H]1C[C@H]2C=CC[C@H](CC(=O)Cc3cc(O)cc(O)c3C(=O)O1)O2 | > 100 | 4.1 | 41 | 4.9 | 3.9
C[C@@H]1Cc2ccccc2C(=O)Cc2cc(O)cc(O)c2C(=O)O1 | > 100 | > 10 | > 100 | > 10 | > 10
COc1cc(O)c2c(c1)[C@H]1O[C@@H]1C[C@H](O)[C@H](O)C(=O)/C=C\C[C@H](C)OC2=O [HYPOTHEMYCIN] | 1.1 | 1 | 1.9 | 3.3 | 1
C[C@@H]1C[C@H]2O[C@@H]2/C=C\C=C\C(=O)Cc2cc(O)cc(O)c2C(=O)O1 [MONOCILLIN I] | > 100 | 2.6 | 7.9 | 8.1 | 2.7
CN(C)C(=S)SSC(=S)N(C)C [THIRAM] | 1.7 | – | 4.6 | – | –
C[C@@H]1C/C=C/CCCCC(=O)Cc2cc(O)cc(O)c2C(=O)O1 [MONOCILLIN IV] | > 100 | > 10 | 33.6 | 3.6 | > 10
